Data: ChEMBL document CHEMBL1153598, “Syntheses of low-hemolytic antimicrobial gratisin peptides” (Bioorg Med Chem Lett, 2009)
Converted amounts (≈) assume the structure as drawn. Non-standard residues stand in square brackets, D forms with d. Residues, ends and D or L forms follow the SMILES beside them. Orn = NCCC[C@H](N)C(=O)O

Key:
Pseudomonas aeruginosa = assay: Antibiotic activity against Pseudomonas aeruginosa NBRC 3080 by microplate dilution assay; type: functional
Procedure, shortened: (§1)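 Minimum inhibitory concentration determined by microplate dilution, inoculum 10⁶ organisms per ml. Strains tested: Bacillus subtilis NBRC 3513, Bacillus megaterium ATCC 19213, Staphylococcus epidermidis NBRC 12933, Staphylococcus aureus NBRC 12732, Pseudomonas aeruginosa NBRC 3080, Escherichia coli NBRC 12734. MIC reported in µg/mL.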

[1] = test system: Staphylococcus epidermidis; assay: Antibiotic activity against Staphylococcus epidermidis NBRC 12933 by microplate dilution assay; type: functional; procedure, shortened: as §1
Priestia megaterium = assay: Antibiotic activity against Bacillus megaterium ATCC 19213 by microplate dilution assay; type: functional; procedure, shortened: as §1
Bacillus subtilis = assay: Antibiotic activity against Bacillus subtilis NBRC 3513 by microplate dilution assay; type: functional; procedure, shortened: as §1
Staphylococcus aureus = assay: Antibiotic activity against Staphylococcus aureus NBRC 12732 by microplate dilution assay; type: functional; procedure, shortened: as §1
[2] = Cytotoxicity against human red blood cells assessed as hemolysis after 30 mins; type: cell-based; conditions: erythrocyte, 0.5 h
Escherichia coli = assay: Antibiotic activity against Escherichia coli NBRC 12734 by microplate dilution assay; type: functional; procedure, shortened: as §1

MIC (Pseudomonas aeruginosa)	MIC [1]	MIC (Priestia megaterium)	MIC (Bacillus subtilis)	MIC (Staphylococcus aureus)	MIC (Escherichia coli)	Compound	Activity [2]
> 100 µg/mL	25 µg/mL (≈ 17.9 µM)	12.5 µg/mL (≈ 8.94 µM)	12.5 µg/mL (≈ 8.94 µM)	25 µg/mL (≈ 17.9 µM)	> 100 µg/mL	CC(C)C[C@@H]1NC(=O)[C@H](CCCN)NC(=O)[C@H](C(C)C)NC(=O)[C@@H](CCC(N)=O)NC(=O)[C@@H]2CCCN2C(=O)[C@@H](Cc2ccccc2)NC(=O)[C@H](CC(C)C)NC(=O)[C@H](CCCN)NC(=O)[C@H](C(C)C)NC(=O)[C@@H](CCC(N)=O)NC(=O)[C@@H]2CCCN2C(=O)[C@@H](Cc2ccccc2)NC1=O	Dose-dependent effect
25 µg/mL (≈ 18.3 µM)	6.25 µg/mL (≈ 4.56 µM)	6.25 µg/mL (≈ 4.56 µM)	6.25 µg/mL (≈ 4.56 µM)	6.25 µg/mL (≈ 4.56 µM)	25 µg/mL (≈ 18.3 µM)	CC(C)C[C@@H]1NC(=O)[C@H](CCCN)NC(=O)[C@H](C(C)C)NC(=O)[C@@H](CCCN)NC(=O)[C@@H]2CCCN2C(=O)[C@@H](Cc2ccccc2)NC(=O)[C@H](CC(C)C)NC(=O)[C@H](CCCN)NC(=O)[C@H](C(C)C)NC(=O)[C@@H](CCCN)NC(=O)[C@@H]2CCCN2C(=O)[C@@H](Cc2ccccc2)NC1=O	Dose-dependent effect
50 µg/mL (≈ 36.6 µM)	6.25 µg/mL (≈ 4.57 µM)	6.25 µg/mL (≈ 4.57 µM)	6.25 µg/mL (≈ 4.57 µM)	3.13 µg/mL (≈ 2.29 µM)	100 µg/mL (≈ 73.1 µM)	CCCC[C@H]1NC(=O)[C@@H]2CCCN2C(=O)[C@@H](Cc2ccccc2)NC(=O)[C@H](CC(C)C)NC(=O)[C@H](CCCN)NC(=O)[C@H](C(C)C)NC(=O)[C@@H](CCCC)NC(=O)[C@@H]2CCCN2C(=O)[C@@H](Cc2ccccc2)NC(=O)[C@H](CC(C)C)NC(=O)[C@H](CCCN)NC(=O)[C@H](C(C)C)NC1=O	Dose-dependent effect
> 100 µg/mL	25 µg/mL (≈ 17.7 µM)	12.5 µg/mL (≈ 8.83 µM)	12.5 µg/mL (≈ 8.83 µM)	12.5 µg/mL (≈ 8.83 µM)	> 100 µg/mL	CC(C)C[C@@H]1NC(=O)[C@H](CCCN)NC(=O)[C@H](C(C)C)NC(=O)[C@@H](Cc2cnc[nH]2)NC(=O)[C@@H]2CCCN2C(=O)[C@@H](Cc2ccccc2)NC(=O)[C@H](CC(C)C)NC(=O)[C@H](CCCN)NC(=O)[C@H](C(C)C)NC(=O)[C@@H](Cc2cnc[nH]2)NC(=O)[C@@H]2CCCN2C(=O)[C@@H](Cc2ccccc2)NC1=O	Dose-dependent effect
12.5 µg/mL (≈ 8.6 µM)	6.25 µg/mL (≈ 4.3 µM)	3.13 µg/mL (≈ 2.15 µM)	6.25 µg/mL (≈ 4.3 µM)	3.13 µg/mL (≈ 2.15 µM)	12.5 µg/mL (≈ 8.6 µM)	CC(C)C[C@@H]1NC(=O)[C@H](CCCN)NC(=O)[C@H](C(C)C)NC(=O)[C@@H](CCCNC(=N)N)NC(=O)[C@@H]2CCCN2C(=O)[C@@H](Cc2ccccc2)NC(=O)[C@H](CC(C)C)NC(=O)[C@H](CCCN)NC(=O)[C@H](C(C)C)NC(=O)[C@@H](CCCNC(=N)N)NC(=O)[C@@H]2CCCN2C(=O)[C@@H](Cc2ccccc2)NC1=O	Dose-dependent effect
100 µg/mL (≈ 69.6 µM)	12.5 µg/mL (≈ 8.71 µM)	6.25 µg/mL (≈ 4.35 µM)	6.25 µg/mL (≈ 4.35 µM)	12.5 µg/mL (≈ 8.71 µM)	> 100 µg/mL	CC(C)C[C@@H]1NC(=O)[C@H](CCCN)NC(=O)[C@H](C(C)C)NC(=O)[C@@H](Cc2ccccc2)NC(=O)[C@@H]2CCCN2C(=O)[C@@H](Cc2ccccc2)NC(=O)[C@H](CC(C)C)NC(=O)[C@H](CCCN)NC(=O)[C@H](C(C)C)NC(=O)[C@@H](Cc2ccccc2)NC(=O)[C@@H]2CCCN2C(=O)[C@@H](Cc2ccccc2)NC1=O	Dose-dependent effect
> 100 µg/mL	> 100 µg/mL	100 µg/mL (≈ 79.6 µM)	100 µg/mL (≈ 79.6 µM)	100 µg/mL (≈ 79.6 µM)	> 100 µg/mL	CC(C)C[C@@H]1NC(=O)[C@H](CCCN)NC(=O)[C@H](C(C)C)NC(=O)CNC(=O)[C@@H]2CCCN2C(=O)[C@@H](Cc2ccccc2)NC(=O)[C@H](CC(C)C)NC(=O)[C@H](CCCN)NC(=O)[C@H](C(C)C)NC(=O)CNC(=O)[C@@H]2CCCN2C(=O)[C@@H](Cc2ccccc2)NC1=O	Dose-dependent effect
> 100 µg/mL	25 µg/mL (≈ 18.7 µM)	12.5 µg/mL (≈ 9.33 µM)	12.5 µg/mL (≈ 9.33 µM)	12.5 µg/mL (≈ 9.33 µM)	> 100 µg/mL	CCC[C@H]1NC(=O)[C@@H]2CCCN2C(=O)[C@@H](Cc2ccccc2)NC(=O)[C@H](CC(C)C)NC(=O)[C@H](CCCN)NC(=O)[C@H](C(C)C)NC(=O)[C@@H](CCC)NC(=O)[C@@H]2CCCN2C(=O)[C@@H](Cc2ccccc2)NC(=O)[C@H](CC(C)C)NC(=O)[C@H](CCCN)NC(=O)[C@H](C(C)C)NC1=O	Dose-dependent effect
100 µg/mL (≈ 73.1 µM)	12.5 µg/mL (≈ 9.14 µM)	6.25 µg/mL (≈ 4.57 µM)	6.25 µg/mL (≈ 4.57 µM)	12.5 µg/mL (≈ 9.14 µM)	> 100 µg/mL	CC(C)C[C@@H]1NC(=O)[C@H](CCCN)NC(=O)[C@H](C(C)C)NC(=O)[C@@H](CC(C)C)NC(=O)[C@@H]2CCCN2C(=O)[C@@H](Cc2ccccc2)NC(=O)[C@H](CC(C)C)NC(=O)[C@H](CCCN)NC(=O)[C@H](C(C)C)NC(=O)[C@@H](CC(C)C)NC(=O)[C@@H]2CCCN2C(=O)[C@@H](Cc2ccccc2)NC1=O	Dose-dependent effect
> 100 µg/mL	> 100 µg/mL	> 100 µg/mL	> 100 µg/mL	> 100 µg/mL	> 100 µg/mL	CC(C)C[C@@H]1NC(=O)[C@H](CCCN)NC(=O)[C@H](C(C)C)NC(=O)[C@@H](CCC(=O)O)NC(=O)[C@@H]2CCCN2C(=O)[C@@H](Cc2ccccc2)NC(=O)[C@H](CC(C)C)NC(=O)[C@H](CCCN)NC(=O)[C@H](C(C)C)NC(=O)[C@@H](CCC(=O)O)NC(=O)[C@@H]2CCCN2C(=O)[C@@H](Cc2ccccc2)NC1=O	Dose-dependent effect
						CC(C)C[C@@H]1NC(=O)[C@H](CCCN)NC(=O)[C@H](C(C)C)NC(=O)[C@@H]([C@H](C)O)NC(=O)[C@@H]2CCCN2C(=O)[C@@H](Cc2ccccc2)NC(=O)[C@H](CC(C)C)NC(=O)[C@H](CCCN)NC(=O)[C@H](C(C)C)NC(=O)[C@@H]([C@H](C)O)NC(=O)[C@@H]2CCCN2C(=O)[C@@H](Cc2ccccc2)NC1=O [listing 1 of 2 here]	Dose-dependent effect
> 100 µg/mL	100 µg/mL (≈ 74.4 µM)	100 µg/mL (≈ 74.4 µM)	100 µg/mL (≈ 74.4 µM)	50 µg/mL (≈ 37.2 µM)	> 100 µg/mL	CC(C)C[C@@H]1NC(=O)[C@H](CCCN)NC(=O)[C@H](C(C)C)NC(=O)[C@@H]([C@H](C)O)NC(=O)[C@@H]2CCCN2C(=O)[C@@H](Cc2ccccc2)NC(=O)[C@H](CC(C)C)NC(=O)[C@H](CCCN)NC(=O)[C@H](C(C)C)NC(=O)[C@@H]([C@H](C)O)NC(=O)[C@@H]2CCCN2C(=O)[C@@H](Cc2ccccc2)NC1=O [listing 2 of 2 here]	
> 100 µg/mL	12.5 µg/mL (≈ 9.33 µM)	6.25 µg/mL (≈ 4.67 µM)	6.25 µg/mL (≈ 4.67 µM)	12.5 µg/mL (≈ 9.33 µM)	> 100 µg/mL	CC(C)C[C@@H]1NC(=O)[C@H](CCCN)NC(=O)[C@H](C(C)C)NC(=O)[C@@H](C(C)C)NC(=O)[C@@H]2CCCN2C(=O)[C@@H](Cc2ccccc2)NC(=O)[C@H](CC(C)C)NC(=O)[C@H](CCCN)NC(=O)[C@H](C(C)C)NC(=O)[C@@H](C(C)C)NC(=O)[C@@H]2CCCN2C(=O)[C@@H](Cc2ccccc2)NC1=O	Dose-dependent effect
> 100 µg/mL	> 100 µg/mL	> 100 µg/mL	> 100 µg/mL	100 µg/mL (≈ 76 µM)	> 100 µg/mL	CC(C)C[C@@H]1NC(=O)[C@H](CCCN)NC(=O)[C@H](C(C)C)NC(=O)[C@@H](CO)NC(=O)[C@@H]2CCCN2C(=O)[C@@H](Cc2ccccc2)NC(=O)[C@H](CC(C)C)NC(=O)[C@H](CCCN)NC(=O)[C@H](C(C)C)NC(=O)[C@@H](CO)NC(=O)[C@@H]2CCCN2C(=O)[C@@H](Cc2ccccc2)NC1=O	Dose-dependent effect
12.5 µg/mL (≈ 8.94 µM)	6.25 µg/mL (≈ 4.47 µM)	6.25 µg/mL (≈ 4.47 µM)	6.25 µg/mL (≈ 4.47 µM)	6.25 µg/mL (≈ 4.47 µM)	25 µg/mL (≈ 17.9 µM)	CC(C)C[C@@H]1NC(=O)[C@H](CCCN)NC(=O)[C@H](C(C)C)NC(=O)[C@@H](CCCCN)NC(=O)[C@@H]2CCCN2C(=O)[C@@H](Cc2ccccc2)NC(=O)[C@H](CC(C)C)NC(=O)[C@H](CCCN)NC(=O)[C@H](C(C)C)NC(=O)[C@@H](CCCCN)NC(=O)[C@@H]2CCCN2C(=O)[C@@H](Cc2ccccc2)NC1=O	Dose-dependent effect
> 100 µg/mL	25 µg/mL (≈ 19.5 µM)	12.5 µg/mL (≈ 9.74 µM)	12.5 µg/mL (≈ 9.74 µM)	12.5 µg/mL (≈ 9.74 µM)	> 100 µg/mL	CC(C)C[C@@H]1NC(=O)[C@H](CCCN)NC(=O)[C@H](C(C)C)NC(=O)[C@@H](C)NC(=O)[C@@H]2CCCN2C(=O)[C@@H](Cc2ccccc2)NC(=O)[C@H](CC(C)C)NC(=O)[C@H](CCCN)NC(=O)[C@H](C(C)C)NC(=O)[C@@H](C)NC(=O)[C@@H]2CCCN2C(=O)[C@@H](Cc2ccccc2)NC1=O (cyclo(L[dF]P[dA]V[Orn]L[dF]P[dA]V[Orn]))	Dose-dependent effect
100 µg/mL (≈ 68.1 µM)	12.5 µg/mL (≈ 8.52 µM)	6.25 µg/mL (≈ 4.26 µM)	6.25 µg/mL (≈ 4.26 µM)	6.25 µg/mL (≈ 4.26 µM)	100 µg/mL (≈ 68.1 µM)	CC(C)C[C@@H]1NC(=O)[C@H](CCCN)NC(=O)[C@H](C(C)C)NC(=O)[C@@H](Cc2ccc(O)cc2)NC(=O)[C@@H]2CCCN2C(=O)[C@@H](Cc2ccccc2)NC(=O)[C@H](CC(C)C)NC(=O)[C@H](CCCN)NC(=O)[C@H](C(C)C)NC(=O)[C@@H](Cc2ccc(O)cc2)NC(=O)[C@@H]2CCCN2C(=O)[C@@H](Cc2ccccc2)NC1=O [GRATISIN]	Dose-dependent effect

Compound	MIC (Pseudomonas aeruginosa)	MIC [1]	MIC (Priestia megaterium)	MIC (Bacillus subtilis)	MIC (Staphylococcus aureus)	MIC (Escherichia coli)	Activity [2]
CC(C)C[C@@H]1NC(=O)[C@H](CCCN)NC(=O)[C@H](C(C)C)NC(=O)[C@@H]2CCCN2C(=O)[C@@H](Cc2ccccc2)NC(=O)[C@H](CC(C)C)NC(=O)[C@H](CCCN)NC(=O)[C@H](C(C)C)NC(=O)[C@@H]2CCCN2C(=O)[C@@H](Cc2ccccc2)NC1=O [GRAMICIDIN S] (cyclo(L[dF]PV[Orn]L[dF]PV[Orn]))	25 µg/mL (≈ 21.9 µM)	3.13 µg/mL (≈ 2.74 µM)	3.13 µg/mL (≈ 2.74 µM)	3.13 µg/mL (≈ 2.74 µM)	3.13 µg/mL (≈ 2.74 µM)	25 µg/mL (≈ 21.9 µM)	Dose-dependent effect
